# This is a sample that favours compounds with a hit; in the whole collection about 2.9% have one here.
# Mot1-301 SUMO: inhibitors of SUMOylation pathway: yeast Mot1-301 growth rescue. growth rescue, % at 18.8 µM. hit rate 1% among 320,000. AID 2716. S. cerevisiae Mot1-301 growth rescue, ATP luminescence, 38.5C; percent above DMSO median, 100 means doubled;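 active = every valid replicate shows activation above 250% relative to neutral control wells; inactive = the rest, any valid replicate at or below 250%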;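 note: OY570 slx delta 5 strain wells were the positive control but not used for scaling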
# NLRP3 yeast inh: NALP3 inhibition in yeast | Yeast reconstituted NLRP3/ASC/caspase-1, beta-gal luminescence, 24 h | inhibition, % at 10 µM | hit rate 0.39% among 330,000;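 active = inhibition of 50% or more; inactive = inhibition below 50%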;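 note: plate controls were induced DMSO wells for no effect and uninduced yeast grown without galactose for full effect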
# VIM-2 inh: blocks Pseudomonas aeruginosa VIM-2 metallo-beta-lactamase; AID 1527; hit rate 0.89% among 290,000; purified VIM-2, nitrocefin hydrolysis, epi-absorbance fluorescence; inhibition, % at 5.6 µM;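 active = inhibition above the mean of all tested compounds plus 3 SD, cutoff set per screening run, cut at about 7.5% in these data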;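 note: red hydrolysis product quenches plate fluorescence so inhibitors raise well fluorescence; 0% = enzyme with DMSO and 100% = DMSO without enzyme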
# IMP-1 inh: inhibitors of Pseudomonas aeruginosa IMP-1 metallo-beta-lactamase; purified IMP-1, nitrocefin hydrolysis, epi-absorbance fluorescence; inhibition, % at 5.6 µM; hit rate 0.45% among 290,000; AID 1556;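 active = inhibition above the mean plus 3 SD of all compounds in the same screening run, cut at about 4.5% in these data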;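 note: 0% = IMP-1 with DMSO and 100% = DMSO wells lacking enzyme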
#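 Assay system: purified IMP-1; Quantity: IMP-1 0.2 nM before substrate addition; Medium: HEPES buffer pH 7.1 with ZnSO4 and Brij 35; Incubation: 15 min enzyme–compound preincubation, then 25 min nitrocefin reaction, 25 °C; Signal: fluorescence quenching readout, ex 480/em 530 nm; Controls: DMSO with and without IMP-1; Repeats: singlicate testing.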
# PolyA inh: yeast polyadenylation inhibition. S. cerevisiae SKY197-pL101 polyadenylation reporter, beta-gal luminescence; efflux-impaired pdr1/pdr3 knockout yeast; score 100 = 6 SD above DMSO. AID 1875. activity score, % at 12 µM. hit rate 0.02% among 300,000;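 active = lowest replicate activity score at least 50, where 100 means six control SD above control mean; inconclusive = lowest score under 50 but half or more replicates reach 50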;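 note: yeast exposed to compound for 9 h at 30 °C; higher score means more reporter readthrough which indicates perturbed polyadenylation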
# NALP1 yeast inh: NALP1 inhibition. S. cerevisiae NALP1/ASC/caspase-1 growth, X-gal OD620, 72 h. inhibition, % at 10 µM. AID 2071. hit rate 0.61% among 280,000; in the data active = inhibition mostly above about 24%, no sharp cut-off; inactive = mostly below about 32%
# Yeast Mot1 SUMO: yeast SUMO pathway inhibition in dose response; growth activity, percent, % at 42 µM; AID 493004; 2,300 tested, under 10 active; S. cerevisiae Mot1-301 galactose growth, ATP luminescence, 24 h; -100 = growth of slx-deleted rescue strain; shares compounds with Mot1-301 SUMO;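 active = Signal drops as the depositor expects, and the fitted half-maximal dose is no more than ten times the top valid tested dose; inconclusive = Poor fit, or a flat curve whose signal drops by 30% to 70%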;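 note: more negative values mean stronger growth rescue toward the control strain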
# * = called active by the depositor; ? = inconclusive; / = no result shown; + = active, no number.
SMILES,Mot1-301 SUMO,NLRP3 yeast inh,VIM-2 inh,IMP-1 inh,PolyA inh,NALP1 yeast inh,Yeast Mot1 SUMO
CC(=O)c1cccc(N2C(=NC(=O)C3CCCCC3)SC3CS(=O)(=O)CC32)c1 (stereo unspecified),477*,7,-4,-4,19,-2,0
COCCn1c(SCC(=O)NC2(C#N)CCCCC2)nc2ccccc2c1=O,-10,7,/,/,/,/,/
COc1ccccc1C(=O)N(NC(=O)Oc1ccccc1)C(C)(C)C,549*,-6,-2,-3,-9,22,0
O=C(NCc1ccco1)c1ccc(N2CCOCC2)c([N+](=O)[O-])c1,11,13,-3,-4,14,4,/
COC(=O)c1sccc1NC(=O)Nc1ccc(OC)cc1,-34,21,1,-3,-16,9,/
CC1CCN(C(=O)c2cc(Cl)ccc2NC(=O)c2ccco2)CC1,-17,2,-1,-3,11,-9,/
CSc1nncc(/C(C)=N\Nc2cccc(C)c2)n1,366*,11,-5,-3,12,24,-1
Cc1ccc(S(=O)(=O)N2[C@@H](c3ccccc3F)C(C(=O)O)=CC[C@H]2c2ccc3c(c2)OCO3)cc1,497*,-3,/,/,/,/,0
O=C(COc1ccc(Br)cc1Cl)c1ccc[nH]1,13,2,-3,-4,-38,3,/
O=C1CC(c2cccc(Br)c2)C2=C(COC2=O)N1 (stereo unspecified),386*,-2,-3,-2,/,7,1
CCCc1nn2c(=O)cc(CSCC(=O)Nc3ccc(OC)cc3)nc2s1,539*,4,2,0,-7,19,1
COC(=O)N/N=C/c1ccc(-c2ccc(Cl)cc2Cl)o1,455*,49,-2,-1,-6,14,-1
Nc1nc(N)nc(-c2cccc(Cl)c2)n1,-2,25,/,/,/,/,/
C[C@@]12C(=O)Nc3cc(Cl)ccc3C(=O)N1[C@H]1c3cc(Cl)ccc3OC[C@@H]1[C@@H]2c1ccccc1,254,15,/,/,/,/,/
Cc1ccccc1-c1nnnn1C1CCS(=O)(=O)C1 (stereo unspecified),+,2,-2,0,-4,28,0
CCn1c(SCC(=O)Nc2ccc(NC(=O)c3ccco3)cc2)nnc1-c1cccs1,+,4,-3,1,5,/,0
O=C(Nc1ncccc1O)c1cccc(S(=O)(=O)N2CCCC2)c1,1,1,/,/,-1,/,/
Cc1ccc(-c2[nH]ncc2CNCCc2cnn(-c3ccccc3)c2)cc1C,923*,12,-3,-3,-1,-12,0
O=C(CSc1nnnn1-c1cccc2c1CCCC2)N1CCCC1,1,24,-2,-6,-19,-11,/
CCCN1C(=O)c2ccccc2NC1c1ccc(O)c(OCC)c1 (stereo unspecified),3,3,-4,-3,10,18,/
O=C1NC2(CCCCC2)NN1c1ccccc1,479*,15,-2,-3,-1,20,1
CN(CCOc1ccccc1)C(=O)C1CCC(=O)N(CCN2CCOCC2)C1 (stereo unspecified),-12,6,-2,-3,17,-4,/
COc1ccc(C)cc1NC(=O)Cn1c(=O)oc2ccccc21,486*,17,-3,-3,5,14,-1
COc1ccccc1NC(=O)c1ccc(-n2ccnc2)c([N+](=O)[O-])c1,513*,19,2,0,3,26,0
O=C(O)CCC(NC(=O)c1ccc(Cl)cc1)C(=O)O (stereo unspecified),+,9,2,-3,3,-3,0
SMILES,Mot1-301 SUMO,NLRP3 yeast inh,VIM-2 inh,IMP-1 inh,PolyA inh,NALP1 yeast inh,Yeast Mot1 SUMO
Cc1cccc(C)c1NS(=O)(=O)c1ccc(OCCNS(C)(=O)=O)cc1,655*,11,-2,-3,-5,19,0
O=c1c2[nH]c3ccc(F)cc3c2ncn1CCCN1CCOCC1,-24,23,0,3,0,24,/
Cc1ccc(C(=O)NNC(=O)Cn2ccc(C(F)(F)F)n2)o1,-1,21,/,/,-22,/,/
NC(=O)c1sc2nc3c(cc2c1N)CCC3,-9,6,0,-2,1,-3,/
O=C(Nc1ccc([N+](=O)[O-])cn1)C1CC1,573*,-4,-2,-3,-7,27,1
COc1ccccc1CNC(=O)C1CCC(=O)N1C(C)C (stereo unspecified),595*,-5,1,1,0,-1,0
Cc1ccc(N(C(=O)c2csnn2)C(C(=O)NC2CCCCC2)c2ccco2)cc1 (stereo unspecified),-23,-8,-1,-3,1,-1,/
COc1ccccc1CNC(=O)COC(=O)CCN=C1NS(=O)(=O)c2ccccc21,-12,21,/,/,0,/,/
COC(=O)[C@H](Cc1ccccc1)NC(=O)NC(C)CCc1ccccc1 (stereo partly specified),871*,6,-3,-4,-3,0,0
O=C(c1cc(COc2ccc(F)cc2Cl)on1)N1CC2C[C@@H]3CC1C[C@H](C2)C3,47,8,0,0,-3,22,/
Nc1nnnn1/N=C/c1ccc(F)cc1,10,-1,0,-1,-10,21,/
CCOC(=O)C1(Cc2cccc(F)c2)CCN(C(=O)c2cnccn2)CC1,632*,9,-3,-2,-8,-6,0
O=C(Nc1ncccc1Cl)c1cc2ccccc2o1,1,20,-2,-4,-17,3,/
Cc1nn(CC(N)=O)c(=O)c2ccccc12,482*,18,-2,-4,3,12,0
CCOC(=O)c1nnn2c1nc(SCC(C)=O)c1ccccc12,2,12,7,-2,4,21,/
O=C(COC(=O)CNC(=O)c1ccccc1Cl)Nc1cc(C(F)(F)F)ccc1Cl,28,13,/,/,/,/,/
O=C(Cc1ccccc1)Nc1ccccc1C(=O)N1CCN(c2ccccc2)CC1,18,12,-3,-1,10,-8,/
CCc1nnc2n1N=C(c1ccc(Cl)cc1)CS2,394*,6,0,0,-3,1,0
CCc1cc2c(=O)c(-c3nc4ccccc4[nH]3)coc2c(CN2CCCCC2)c1O,477*,11,-3,-3,-12,17,-1
